Bounds are passed on as bounds.

Holding throughout (format): functional, cell-based
In one assay the test system is HL-60. Kind of assay: Cytotoxicity against human HL60 cells by rapid colorimetric assay. In a few lines:
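HL-60 human promyelocytic leukaemia cells were maintained in IMDM with 20% FBS at 37 °C in a CO2 incubator before testing against the cell panel.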

Another assay has as its system SNU1. Kind of assay: Cytotoxicity against human SNU1 cells by rapid colorimetric assay. The essentials:
(§1)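 A549, SNU-1, K562 and HepG2 cells were grown in RPMI1640 and MEM with 10% FBS at 37 °C in a CO2 incubator before testing against the cell panel.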

The next assay deals with K562. Kind of assay: Cytotoxicity against human K562 cells by rapid colorimetric assay. In a few lines: as §1
The subject of another assay is A549. Kind of assay: Cytotoxicity against human A549 cells by rapid colorimetric assay. The essentials:
as §1

For the next assay, the system named is HepG2. Description: Cytotoxicity against human HepG2 cells by rapid colorimetric assay. The essentials:
as §1

Take `C[C@H]1[C@H](C)CC[C@]2(C)CC[C@]3(C(=O)O)C(=CC[C@@H]4[C@@]5(C)CC[C@H](O)C(C)(C)[C@@H]5CC[C@]43C)[C@H]12`: the IC50 is 8.2 µM in the assay with HL-60; greater than 10 µM in the assay with SNU1; greater than 10 µM with K562; greater than 10 µM in the assay on A549; greater than 10 µM with HepG2.

For `CC(=O)O[C@@H]1CC[C@]2(C)[C@H]3CC=C4[C@@H]5[C@@H](C)[C@H](C)CC[C@]5(C)CC[C@@]4(C(=O)O)[C@]3(C)CC[C@H]2C1(C)C`, the IC50 in the assay on HL-60 is 3.9 µM; in the assay with SNU1, greater than 10 µM; in the assay on K562, greater than 10 µM; in the assay on A549, greater than 10 µM; with HepG2, greater than 10 µM.

`C=C1[C@@H]2[C@H](O)C[C@]3(C)[C@H](CC=C4[C@@H]5CC(C)(C)CC[C@]5(C)CC[C@]43C(=O)O)[C@@]2(C)CC[C@@H]1O`: the IC50 with HL-60, in the assay on SNU1, in the assay with K562, in the assay on A549 and in the assay on HepG2 was greater than 10 µM throughout.

For the molecule `CC1(C)CC[C@]2(C)CC[C@]3(C(=O)O)C(=CC[C@@H]4[C@@]5(C)CC[C@H](O)[C@](C)(CO)[C@@H]5CC[C@]43C)[C@@H]2C1`, the IC50 in the assay with HL-60, in the assay with SNU1, in the assay with K562, in the assay with A549 and in the assay on HepG2 was greater than 10 µM in each case.

For the molecule `CC1(C)CC[C@]2(C)CC[C@]3(C(=O)O)C(=CC[C@@H]4[C@@]5(C)CC[C@@H](O)C(C)(C)C5=CC[C@]43C)[C@@H]2C1`, the IC50 in the assay on HL-60, with SNU1, with K562, with A549 and in the assay with HepG2 was greater than 10 µM each time.

As for `CC(=O)O[C@@H]1CC[C@]2(C)[C@H]3CC=C4[C@@H]5CC(C)(C)CC[C@]5(C)CC[C@@]4(C(=O)O)[C@]3(C)CC[C@H]2C1(C)C`, the IC50 in the assay on HL-60 is 9.3 µM; with SNU1, greater than 10 µM; with K562, greater than 10 µM; with A549 it was greater than 10 µM; in the assay on HepG2 it was greater than 10 µM.

With `CC1(C)CC[C@]2(C)CC[C@]3(C(=O)O)C(=CC[C@@H]4[C@@]5(C)CC[C@H](O)C(C)(C)[C@@H]5CC[C@]43C)[C@@H]2C1`, the IC50 in the assay with HL-60 was 8.9 µM; in the assay with SNU1 it was 9.3 µM; in the assay on K562 it was greater than 10 µM; with A549, greater than 10 µM; in the assay with HepG2, greater than 10 µM.

As for `CC(=O)O[C@H]1CC[C@]2(C)[C@H]3CC=C4[C@@H]5[C@@H](C)[C@H](C)CC[C@]5(C)CC[C@@]4(C(=O)O)[C@]3(C)C[C@@H](O)[C@H]2C1(C)C`, the 50% inhibitory concentration (IC50) in the assay on HL-60 was 9.6 µM; in the assay on SNU1, greater than 10 µM; in the assay with K562, greater than 10 µM; in the assay on A549, greater than 10 µM; in the assay on HepG2 it was greater than 10 µM.

As for `CC(=O)O[C@H]1CC[C@]2(C)[C@H]3CC=C4[C@@H]5CC(C)(C)CC[C@]5(C)CC[C@@]4(C(=O)O)[C@]3(C)C[C@@H](O)[C@H]2C1(C)C`, the 50% inhibitory concentration (IC50) with HL-60 was 5.1 µM; with SNU1 it was greater than 10 µM; with K562 it was greater than 10 µM; with A549, greater than 10 µM; in the assay with HepG2 it was greater than 10 µM.

For the molecule `CC1(C)CC[C@]2(C)CC[C@]3(C(=O)O)C(=CC[C@@H]4[C@@]5(C)CC[C@H](O)[C@@](C)(CO)[C@@H]5[C@H](O)C[C@]43C)[C@@H]2C1`, the IC50 was 3.5 µM with HL-60; greater than 10 µM with SNU1; greater than 10 µM with K562; greater than 10 µM with A549; greater than 10 µM in the assay with HepG2.

Consider `CC(=O)O[C@H]1CC[C@]2(C)[C@H]3CC=C4[C@@H]5[C@@H](C)[C@H](C)CC[C@]5(C)CC[C@@]4(C(=O)O)[C@]3(C)CC[C@H]2C1(C)C`, for which the half-maximal inhibitory concentration (IC50) with HL-60 was 9.4 µM; in the assay with SNU1, greater than 10 µM; in the assay with K562 it was greater than 10 µM; in the assay on A549, greater than 10 µM; with HepG2, greater than 10 µM.

As to `C[C@H]1[C@H](C)CC[C@]2(C)CC[C@]3(C(=O)O)C(=CC[C@@H]4[C@@]5(C)CC[C@H](O)[C@](C)(CO)[C@@H]5[C@H](O)C[C@]43C)[C@H]12`, the IC50 in the assay with HL-60, with SNU1, in the assay with K562, with A549 and in the assay with HepG2 was greater than 10 µM in each case.

`CC[C@@]1(O)C(=O)OCc2c1cc1n(c2=O)Cc2cc3ccccc3nc2-1` [CAMPTOTHECIN] showed a half-maximal inhibitory concentration (IC50) with HL-60 of 0.8 µM.

With `COc1cccc2c1C(=O)c1c(O)c3c(c(O)c1C2=O)C[C@@](O)(C(=O)CO)C[C@@H]3O[C@H]1C[C@H](N)[C@H](O)[C@H](C)O1` [DOXORUBICIN], the IC50 in the assay with SNU1 turned out to be 4 µM; in the assay with K562, 2.5 µM; in the assay on A549 it was 2.2 µM.

The term IC50 denotes the concentration at which inhibition is half-maximal.

The values above are taken from ChEMBL document CHEMBL1152422, “Cytotoxic triterpenoids from the rhizomes of Astilbe chinensis” (J Nat Prod, 2009).
